# From PubChem
# CHRM4 agonist – CHRM4 agonism in calcium assay | hit rate 0.14% among 360,000 | P08173 | activation, % at 3 µM | AID 624127 | CHO-K1 hM4/Gqi5, Fluo-8 calcium fluorescence; vehicle 0%, full acetylcholine response 100%;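 active means activation above the run mean over all test wells plus 3 SD, cut at about 32% in these data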;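 further: peak over basal fluorescence ratio per well then scaled between controls; 0% = DMSO wells and 100% = acetylcholine at EC100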
# Target sequence (P08173 whole entry, looked up): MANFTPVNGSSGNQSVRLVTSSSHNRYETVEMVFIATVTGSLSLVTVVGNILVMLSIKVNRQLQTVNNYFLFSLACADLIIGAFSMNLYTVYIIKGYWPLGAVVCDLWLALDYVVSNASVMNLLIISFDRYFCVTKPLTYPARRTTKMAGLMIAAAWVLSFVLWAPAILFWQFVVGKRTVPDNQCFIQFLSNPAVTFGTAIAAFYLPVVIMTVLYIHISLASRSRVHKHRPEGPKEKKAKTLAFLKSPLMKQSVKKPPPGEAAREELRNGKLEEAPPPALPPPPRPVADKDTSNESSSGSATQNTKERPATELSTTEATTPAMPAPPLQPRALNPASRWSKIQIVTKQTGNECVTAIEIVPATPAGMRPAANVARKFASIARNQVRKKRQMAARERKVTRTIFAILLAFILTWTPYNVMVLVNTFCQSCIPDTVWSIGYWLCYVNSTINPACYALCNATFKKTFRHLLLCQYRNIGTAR
# CHRM4 PAM – potentiates acetylcholine response at human M4 receptor. P08173. CHO-K1 hM4/Gqi5, Fluo-8 calcium fluorescence, ACh EC20; 0% = ACh EC20, 100% = maximal ACh. activation, % at 3 µM. hit rate 0.4% among 360,000;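 active means activation above its plate's cutoff, the mean activation of sample wells plus 3 SD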
# M4 antag – blocks acetylcholine activation of human M4 receptor. inhibition, % at 3 µM. hit rate 0.73% among 360,000. AID 624125. CHO-hM4 cells, ACh EC80, Fluo-8 calcium fluorescence;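 active means inhibition above its plate's cutoff, the mean inhibition of sample wells plus 3 SD, cut at about 27% in these data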;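 further: 0% = acetylcholine EC80 with DMSO and 100% = DMSO without agonist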
# TAAR1 antagonist – antagonists of human TAAR1; inhibition, % at 3 µM; CHO RD-HGA16 TAAR1, Fluo-8 calcium fluorescence, antagonist; Q96RJ0; hit rate 1.5% among 360,000;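 active means inhibition above a per-plate cutoff, the mean inhibition of test compounds on that plate plus 3 SD, cut at about 49% in these data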;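 further: 0% = DMSO plus EC80 beta-PEA response and 100% = DMSO alone without agonist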
#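 test system = CHO RD-HGA16 cells bearing hTAAR1 | replication = singlicate | controls = DMSO-only wells and EC80 β-PEA-stimulated wells | reagent = EC80 β-phenethylamine stimulus | read-out basis = percent inhibition of PEA-evoked calcium signal, max/basal emission ratio | schedule = seeding 17-24 h prior, 75-min 37 °C, 30-min RT dye loading | signal = kinetic Fluo-8 calcium fluorescence measurement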
# TAAR1 ag – human TAAR1 agonism. CHO RD-HGA16 TAAR1, Fluo-8 calcium fluorescence; vehicle wells 0%, saturating PEA agonist 100%. hit rate 0.99% among 360,000. activation, % at 3 µM. Q96RJ0;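 active means activation above the mean activation of all test compounds in the run plus 3 SD, cut at about 38% in these data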
#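 Repeats: no replicates (n 1) | Material: CHO-derived RD-HGA16 cells with stable Gα16 and human TAAR1 | Technique: Kinetic Fluo-8 calcium fluorescence | Schedule: 17-24 h seeding, 75 min 37 °C dye, 30 min RT | Evaluation: % activation from peak over basal fluorescence ratio, DMSO-to-PEA scaled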
# Starred values were filed as active, the others as inactive; nt = no result shown. An excerpt weighted towards active compounds, which were near 3% of everything screened.
SMILES,CHRM4 agonist,CHRM4 PAM,M4 antag,TAAR1 antagonist,TAAR1 ag
O=[N+]([O-])c1cccc(COc2ccc(CN3CCCCC3)cc2)c1,4.7,-16.7,55.5*,3.4,5.9
CCn1cc(C(=O)NCCCN2CCC(C)CC2)c(=O)c2cc(S(=O)(=O)N(C)C3CCCCC3)ccc21,-0.1,-7.6,24.1,-33.9,1.7
CCc1ccc(N2CC(C(=O)N3CCN(c4ccccn4)CC3)CC2=O)cc1 (stereo unspecified),1.3,26.5*,-23.6,-35.5,-0.8
O=C(COc1ccccc1F)Nc1ccccc1C(=O)NC1CC1,8.2,-1.7,2.5,51.6*,6.8
COc1ccc(S(=O)(=O)N2CCCCCC2)cc1C(=O)NCc1ccccc1Cl,-0.2,25.5*,-2.6,2.3,-0.1
CCOCCOc1cc(NCc2ccccc2)c2ncn(C(C)C)c2c1,1.0,6.1,1.1,-9.4,15.6
CCOC(=O)C1CSCCS(=O)(=O)N1Cc1cc(F)ccc1Br (stereo unspecified),nt,nt,nt,-10.3,1.4
CN1CCN(c2ccccc2NC(=O)C(Cc2ccccc2)n2cccc2)CC1 (stereo unspecified),6.0,-12.5,31.9*,-2.5,13.7
CCCOC(=O)C1=C(C)OC23OC(N)=C(C#N)C12C(=O)c1ccccc13 (stereo unspecified),0.2,-16.4,34.5*,-5.2,-2.7
Cc1ccccc1C(=O)Nc1ccccc1C(=O)N/N=C\c1ccco1,1.6,31.0*,-17.0,14.1,16.6
COc1cccc(-c2ncc3ccccc3c2COC(=O)N2CCOCC2)c1,13.1,-7.6,5.9,55.6*,22.9
Nc1nc(-c2ccc3c(c2)CCCC3)c(CC(=O)O)s1,0.6,-15.1,29.1*,10.1,0.0
COc1cccc(CNCc2ccc(OC)cc2OC)c1,1.8,-6.5,5.8,-25.2,4.4
COC(=O)c1ccc2nc(-c3ccc(C#N)cc3)c(Cc3cccc(Cl)c3)n2c1,2.8,-5.1,9.8,4.1,0.3
CN(C)S(=O)(=O)c1cccc2c1C(=O)c1ccccc1C2=O,0.5,-1.6,6.9,-4.9,1.4
CC1COCC(C)N1C1=C(Cl)C(=O)c2ccccc2C1=O (stereo unspecified),1.2,0.5,-6.1,-23.6,41.0*
O=C1c2ccccc2NC(c2cc(Cl)cc(Cl)c2O)N1CCc1ccccn1 (stereo unspecified),nt,nt,nt,-12.9,7.9
O=C(CN1CCCCC1)Nc1nc(-c2ccc(F)c(F)c2)cs1,19.9,-10.5,-2.8,49.2*,12.8
O=C(Nc1nc2ccccc2s1)C1CCN(S(=O)(=O)c2cc([N+](=O)[O-])ccc2Cl)CC1,17.4,-33.9,32.6*,45.8,7.6
COC(=O)[C@]12C[C@H](CC(=O)NCCC(C)C)C(=O)N(CCC3=CCCCC3)C1=C[C@H](C(C)(C)C)O[C@@H]2C,nt,nt,nt,-77.0,-1.9
CCCc1c(C(=O)N/N=C(\C)CCc2ccccc2)nnn1-c1nonc1N,2.1,14.9*,-25.5,-11.1,2.9
O=C1N/C(=C/c2ccsc2)C(=O)N1c1ccccc1,9.2,-2.8,-4.4,17.5,43.7*
CCOC(=O)N1CCN(CC(O)COc2ccccc2C(C)C)CC1 (stereo unspecified),1.5,0.7,-0.9,8.4,7.1
Cc1cccnc1C(NC(=O)C1CCN(Cc2ccc(Oc3ccccc3)cc2)CC1)c1ccccc1 (stereo unspecified),2.8,-13.2,29.4*,nt,nt
CCCOc1cccc(-c2cc(C(=O)N/N=C/c3cccnc3)c3ccccc3n2)c1,9.1,-7.9,0.8,53.6*,3.5
COc1cccc(CNC(=O)c2ccc(S(=O)(=O)N3CCCCC3)cc2)c1,13.8,-1.4,1.8,50.7*,9.3
O=c1c2ccccc2ncn1CCOCCOc1ccc([N+](=O)[O-])cc1,1.1,-13.4,9.7,-6.5,3.6
Cc1nn(-c2ccc(Cl)cc2)c(=O)c2ccccc12,0.0,-5.9,5.4,1.7,2.1
